Tests used:
Assay type in all cases: cell-based
VCaP_NED = test: Western blotting of protein expression during NED; settings: 10 μM, 48 hours
Summary of the method: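 Neuroendocrine-differentiated cells were treated for 48 h with DMSO, 10 μM GSK343 (an EZH2 inhibitor) or 10 μM test compound. Parental cells treated with DMSO served as the reference. Whole-cell lysates were extracted and analysed by western blotting. Data are from n=3 biological replicates, shown with SEM, and compared by two-tailed Student's t-test.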

LNCaP cells = test: Cell proliferation
LNCaP_NED cells = test: Cell proliferation
Summary of the method: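 LNCaP cells were cultured in charcoal-stripped serum (androgen- and steroid-depleted) media to induce neuroendocrine differentiation (LNCaP_NED). NED cells were then exposed to the test compound and/or the AR antagonist enzalutamide for 4 days, and cell proliferation was measured. DMSO served as the negative control.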

Row | Structure (SMILES) | CBX2 protein expression (VCaP_NED) | H3K27me3 levels (global) (VCaP_NED) | AR protein expression (VCaP_NED; compared to DMSO) | ENO2 and N-Myc protein expression (VCaP_NED; compared to DMSO) | cell proliferation with AR antagonist (LNCaP cells) | cell proliferation with AR antagonist (LNCaP_NED cells)
1 | CCCc1cc(C)[nH]c(=O)c1CNC(=O)c1cc(-c2ccnc(N3CCN(C)CC3)c2)cc2c1cnn2C(C)C [GSK343] | decrease in CBX2 expression | reduces H3K27me3 levels | increase AR | decrease ENO2 and N-Myc expression | – | –
2 | CNC(=O)c1ccc(N2C(=S)N(c3ccc(C#N)c(C(F)(F)F)c3)C(=O)C2(C)C)cc1F [enzalutamide] | – | – | – | – | highly decreased proliferation | no further decrease in proliferation

Source: publication PMC8358665 (Chembiochem : a European journal of chemical biology, 2021)
